Data from ChEMBL document CHEMBL3526004, “Interaction of silymarin flavonolignans with organic anion-transporting polypeptides” (Drug Metab Dispos, 2013).

Assays:
[1] = target: T1, Solute carrier organic anion transporter family member 2B1 (Homo sapiens, UniProt O94956); test: Inhibition of OATP2B1 (unknown origin) expressed in MDCK2 cells assessed as reduction of [3H]estrone-3-sulfate uptake at 10 uM after 3 mins by beta-counting; format: ADME, cell-based; conditions: mdck-ii, 0.05 h
T1 sequence (O94956 whole entry): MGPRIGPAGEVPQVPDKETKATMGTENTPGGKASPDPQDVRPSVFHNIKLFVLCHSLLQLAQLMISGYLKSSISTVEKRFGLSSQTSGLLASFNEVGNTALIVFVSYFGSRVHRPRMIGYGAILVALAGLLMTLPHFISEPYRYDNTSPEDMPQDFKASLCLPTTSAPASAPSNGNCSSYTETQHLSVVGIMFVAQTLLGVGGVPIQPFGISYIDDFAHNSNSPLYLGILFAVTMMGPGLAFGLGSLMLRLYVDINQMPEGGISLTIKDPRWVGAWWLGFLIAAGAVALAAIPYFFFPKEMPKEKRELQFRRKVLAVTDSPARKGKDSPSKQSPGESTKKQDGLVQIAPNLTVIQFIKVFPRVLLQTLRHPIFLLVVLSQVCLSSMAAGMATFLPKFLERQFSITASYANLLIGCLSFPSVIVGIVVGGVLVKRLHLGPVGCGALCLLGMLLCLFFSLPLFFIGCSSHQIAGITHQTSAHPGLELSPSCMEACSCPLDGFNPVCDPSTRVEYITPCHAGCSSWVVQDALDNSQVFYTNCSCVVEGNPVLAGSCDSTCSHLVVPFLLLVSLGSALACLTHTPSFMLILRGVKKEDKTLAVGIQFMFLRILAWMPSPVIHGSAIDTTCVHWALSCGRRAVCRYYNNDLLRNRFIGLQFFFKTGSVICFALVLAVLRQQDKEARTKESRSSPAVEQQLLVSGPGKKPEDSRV
Summary of the method: (§1)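 Confluent cells were washed in PBS, then given 1 µM [3H]-E2 17G (OATP1B1, OATP1B3 HEK293) or 1 µM [3H]-E1S (OATP2B1 MDCKII) with 10 µM compound in HBSS pH 7.4 for 3 min at 37°C. Uptake into mock or parental cells was subtracted after protein normalization. Results are % vehicle, mean ± SD of at least three experiments in triplicate.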

[2] = target: T2, Solute carrier organic anion transporter family member 1B1 (Homo sapiens, UniProt Q9Y6L6); test: Inhibition of OATP1B1 (unknown origin) expressed in HEK293 cells assessed as reduction of [3H]estradiol-17beta-glucuronide uptake at 10 uM after 3 mins by beta-counting; format: ADME, cell-based; conditions: hek293, 0.05 h; summary of the method: as §1
T2 sequence (Q9Y6L6 whole entry): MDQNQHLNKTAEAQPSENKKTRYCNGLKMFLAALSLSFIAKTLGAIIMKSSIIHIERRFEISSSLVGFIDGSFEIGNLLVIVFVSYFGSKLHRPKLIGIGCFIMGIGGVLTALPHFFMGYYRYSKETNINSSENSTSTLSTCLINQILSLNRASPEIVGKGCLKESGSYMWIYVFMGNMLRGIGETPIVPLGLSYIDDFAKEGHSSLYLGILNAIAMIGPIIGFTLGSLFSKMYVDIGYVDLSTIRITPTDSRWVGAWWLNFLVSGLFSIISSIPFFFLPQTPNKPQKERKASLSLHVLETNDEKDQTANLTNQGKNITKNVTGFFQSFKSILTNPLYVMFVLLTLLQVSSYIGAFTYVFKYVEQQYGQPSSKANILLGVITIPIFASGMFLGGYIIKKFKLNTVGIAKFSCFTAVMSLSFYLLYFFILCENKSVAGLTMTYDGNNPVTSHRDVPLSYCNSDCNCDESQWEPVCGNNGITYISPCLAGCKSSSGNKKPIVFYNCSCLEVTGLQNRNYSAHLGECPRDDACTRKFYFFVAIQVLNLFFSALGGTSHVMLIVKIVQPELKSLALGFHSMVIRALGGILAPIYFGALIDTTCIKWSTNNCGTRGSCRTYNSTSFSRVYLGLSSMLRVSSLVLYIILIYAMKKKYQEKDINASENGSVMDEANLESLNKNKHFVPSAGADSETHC

[3] = target: T3, Solute carrier organic anion transporter family member 1B3 (Homo sapiens, UniProt Q9NPD5); test: Inhibition of OATP1B3 (unknown origin) expressed in HEK293 cells assessed as reduction of [3H]estradiol-17beta-glucuronide uptake at 10 uM after 3 mins by beta-counting; format: ADME, cell-based; conditions: hek293, 0.05 h; summary of the method: as §1
T3 sequence (Q9NPD5 whole entry): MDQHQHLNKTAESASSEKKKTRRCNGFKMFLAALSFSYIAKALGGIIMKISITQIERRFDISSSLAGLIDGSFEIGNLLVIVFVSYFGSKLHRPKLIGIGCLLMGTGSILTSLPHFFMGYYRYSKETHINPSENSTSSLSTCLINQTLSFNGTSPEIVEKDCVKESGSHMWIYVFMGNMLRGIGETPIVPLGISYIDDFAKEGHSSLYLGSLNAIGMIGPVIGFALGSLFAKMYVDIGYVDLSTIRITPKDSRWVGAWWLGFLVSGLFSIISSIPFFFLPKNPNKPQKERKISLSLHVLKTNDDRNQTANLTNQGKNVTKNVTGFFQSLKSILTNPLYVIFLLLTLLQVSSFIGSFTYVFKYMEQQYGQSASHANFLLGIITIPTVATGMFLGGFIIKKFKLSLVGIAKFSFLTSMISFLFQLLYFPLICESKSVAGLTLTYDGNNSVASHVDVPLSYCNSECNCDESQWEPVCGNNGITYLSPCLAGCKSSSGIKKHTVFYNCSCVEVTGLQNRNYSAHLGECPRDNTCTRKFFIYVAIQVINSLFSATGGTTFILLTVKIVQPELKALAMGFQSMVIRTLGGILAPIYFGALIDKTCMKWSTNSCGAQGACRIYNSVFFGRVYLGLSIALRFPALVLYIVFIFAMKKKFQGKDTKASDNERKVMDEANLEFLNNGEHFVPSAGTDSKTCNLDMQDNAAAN

[4] = target: T2, Solute carrier organic anion transporter family member 1B1; test: Inhibition of OATP1B1 (unknown origin) expressed in HEK293 cells assessed as reduction of [3H]estradiol-17beta-glucuronide uptake after 3 mins by beta-counting; format: ADME, cell-based
Summary of the method: (§2)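 Transfected HEK293 (G418) or MDCKII (hygromycin B) cells were co-incubated with 0-100 µM compound and [3H]-E2 17G (1 µM, 0.25 µCi/ml; OATP1B1, OATP1B3) or [3H]-E1S (1 µM; OATP2B1) in HBSS pH 7.4, 3 min at 37°C. OATP-negative uptake was subtracted, and results expressed as % vehicle. Two experiments were run in duplicate. IC50 came from non-linear dose-response fits.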

[5] = target: T3, Solute carrier organic anion transporter family member 1B3; test: Inhibition of OATP1B3 (unknown origin) expressed in HEK293 cells assessed as reduction of [3H]estradiol-17beta-glucuronide uptake after 3 mins by beta-counting; format: ADME, cell-based; summary of the method: as §2
[6] = target: T1, Solute carrier organic anion transporter family member 2B1; test: Inhibition of OATP2B1 (unknown origin) expressed in MDCK2 cells assessed as reduction of [3H]estrone-3-sulfate uptake after 3 mins by beta-counting; format: ADME, cell-based, MDCK-II; summary of the method: as §2

Structure (SMILES)	inhibition (INH) [1]	inhibition (INH) [2]	inhibition (INH) [3]	IC50 [4] [µM]	IC50 [5] [µM]	IC50 [6] [µM]
COc1cc([C@H]2Oc3ccc([C@H]4Oc5cc(O)cc(O)c5C(=O)[C@@H]4O)cc3O[C@@H]2CO)ccc1O [ISOSILYBIN A]	Active	Active				
COc1cc([C@@H]2Oc3ccc([C@H]4Oc5cc(O)cc(O)c5C(=O)[C@@H]4O)cc3O[C@H]2CO)ccc1O [ISOSILYBIN B]	Active	Active	Active			
COc1cc(C2Oc3c(O)cc([C@H]4Oc5cc(O)cc(O)c5C(=O)[C@@H]4O)cc3C2CO)ccc1O (stereo partly drawn) [SILICRISTIN]	Active	Not Active		9	36.4	3.6
COc1cc([C@@H]2[C@H]3CO[C@@]4(O)C(=O)[C@@H]2C=C([C@H]2Oc5cc(O)cc(O)c5C(=O)[C@@H]2O)[C@@H]34)ccc1O [SILIDIANIN]	Active	Active	Active			
